Assay outcomes from PubChem.
Only a selection was taken, and hits are over-represented in it overall.
L major viab: inhibitors of Leishmania major promastigote growth. Leishmania major promastigotes, resazurin fluorescence viability. inhibition, % at 10 µM. 200,000 tested, 9% active. AID 1063; in the data active = inhibition above about 50%;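 note: promastigotes grown with compound for 44 hours at 28 °C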
T cruzi repl: blocks replication of Trypanosoma cruzi; inhibition, % (concentration not given with the values); T. cruzi beta-gal in NIH3T3, luminescence, 90 h; 300,000 tested, 1.4% active; AID 1885;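 active = mean inhibition across valid replicates above about 55%, limit read from the data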;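 note: signal also drops with host cell toxicity which is not excluded here; 0% = plate median of DMSO wells and 100% = zero luminescence signal; higher percent means less beta-gal luminescence so fewer parasites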
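assay system = mouse NIH/3T3 fibroblasts infected with β-gal-expressing T. cruzi Tulahuen C4 | input = 5,000 NIH/3T3 host cells per well | buffer or medium = DMEM plus 2% FBS | timing = 3 h host attachment, then at least 90 h co-culture | measured by = GalScreen luminescence, 60 min | evaluation = luminescence reflecting intracellular parasite burden, expressed as percent inhibition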
HSF1 activator: increases HSF-1 driven luciferase reporter signal | NIH3T3-HGL HSF-1 luciferase reporter, MG132, 8 h; 100% = twice DMSO control signal | activation, % at 9 µM | 300,000 tested, 1.7% active | AID 504408;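 active = mean replicate activation of at least 50% with a set share of replicates each reaching 50%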;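 note: 0% = median of the neutral control wells and 100% = twice that signal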
Hsp70 activator: transcriptional activators of Hsp70. activation, % at 10 µM. AID 1203. 200,000 tested, 0.04% active. HeLa Hsp70 promoter luciferase reporter, luminescence; scaled: vehicle 0, proteasome-inhibitor control 100%;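 active = activation above the mean across all tested compounds plus 3 SD, cutoff set per campaign, cut at about 5.5% in these data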;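 note: 100% = MG132 at 30 µM as the positive control and 0% = DMSO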
HSF1 inhib: HSF1 inhibition | AID 2098 | 300,000 tested, 0.77% active | NIH3T3-HGL HSE-luciferase, MG132-induced, luminescence 8 h; hits give low values | activity change, negative = inhibition, % at 7.5 µM (by protocol);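 active = more than half of replicate wells show activity change below -50%, luminescence cut by over half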;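 note: luciferase reports HSF-1 transcriptional activity via heat shock element; 0% = median of DMSO wells and -100% = zero luminescence signal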
* marks the source's active call; other numbers are inactive results; ? = inconclusive; / = not tested or not shown.

SMILES	L major viab	T cruzi repl	HSF1 activator	Hsp70 activator	HSF1 inhib
O=C1c2ccccc2S(=O)(=O)N1CC1CC(c2ccc(Cl)cc2)=NO1 (configuration not stated)	-10	14	82*	0	66
O=C(O)c1ccccc1N=Cc1c(O)n(-c2nccs2)c(=O)c2ccccc12	/	14	-15	/	-6
CCCCOc1cccc(C(=O)Nc2ccc(S(=O)(=O)Nc3nnc(CC)s3)cc2)c1	/	-2	2	/	11
O=C(NCCN1CCN(c2ccccc2)CC1)C1CCN(S(=O)(=O)c2cccc3nsnc23)CC1	4	4	12	0	0
S=C(Nc1ccc2nsnc2c1)N1CCCC1	-4	16	75*	0	41
CC(C)c1nnc(NC(=O)c2nc(S(=O)(=O)Cc3ccccc3F)ncc2Cl)s1	/	-24	-82	/	-80*
Nc1nc2c(-c3ccc(Br)cc3)nnn2c2ccccc12	/	-4	56*	/	16
O=C(CN1C(=O)c2ccccc2S1(=O)=O)c1ccccc1	-3	/	/	0	/
COc1cc(NC(=O)c2ccno2)cc(C(=O)Nc2cccc(C(F)(F)F)c2)c1	/	7	-8	/	-1
COc1ccc(CCNC(=O)CCNC(=O)c2ccc(Br)cc2)cc1OC	-2	-6	-2	0	-9
COc1ccc(-c2nc(-c3ccc(Br)o3)no2)cc1OC	-7	14	57*	0	30
Clc1ccc(CN2C3=NCCCN3c3ccccc32)cc1Cl	51*	25	-21	0	?
COc1cc(CC(=O)OCC(=O)NCC(C)C)cc(OC)c1OC	-9	0	19	0	1
O=C(/C=C/c1cccs1)Nc1ccc(N2CCOCC2)c(S(=O)(=O)Nc2ccccc2Cl)c1	99*	38	42	0	14
O=C(CSc1nc2ccccc2c(=O)n1Cc1ccco1)NCc1ccccc1	-5	13	-1	0	2
O=C(O)c1cc(Cl)c(Cl)cc1C(=O)NCc1ccco1	/	-10	32	/	7
CC(C)Cc1ccc(S(=O)(=O)NCC2CCCO2)cc1 (configuration not stated)	/	1	-1	/	4
O=C(C1CCCO1)N1CCN(C(=S)Nc2cc(F)cc(F)c2)CC1 (configuration not stated)	/	-12	-12	/	-5
Cc1nn(Cc2cccc(F)c2)c(C)c1NC(=O)c1ccc(COc2ccccc2Cl)cc1	35	57*	50	0	28
COc1ccc(C(=O)Cn2nc(CNc3ccc(Br)cc3)[n+]3c2CCCCC3)cc1	49	59*	-2	0	-1
CN(C)C(=O)C(CCN1CCC(O)(c2ccc(Cl)cc2)CC1)(c1ccccc1)c1ccccc1	97*	?	-3	0	-2
COc1ccc2c(=O)c3c(=O)n(Cc4ccco4)c(-c4ccccc4)nc3oc2c1	62*	17	43	0	22
CCOC(=O)C1(Cc2ccccc2C(F)(F)F)CCN(C2CCN(C(C)C)CC2)CC1	99*	/	/	0	/
Cc1ccccc1OCc1nc2ccccc2[nH]1	11	10	31	0	13
O=C(N/N=C/c1cc(Br)cc(Br)c1O)c1ccncc1	96*	-4	-6	0	-4
SMILES	L major viab	T cruzi repl	HSF1 activator	Hsp70 activator	HSF1 inhib
COc1ccc(Nc2nc(N3CCOCC3)nc(N3CCOCC3)n2)cc1Cl	/	30	15	/	-3
Fc1ccc(-c2cc3nc(-c4ccccc4)cc(N4CCN(CCN5CCOCC5)CC4)n3n2)cc1	77*	55*	-7	0	-1
CC1(C)CC(=O)C2=C(C1)N=c1s/c(=C/c3ccc(F)c(F)c3)c(=O)n1C2c1ccc(F)cc1 (configuration not stated)	100*	-11	-28	0	-9
CCOC(=O)c1[nH]c2cc(OC)c(OC)cc2c1NC(=O)c1ccc2c(c1)OCO2	5	13	5	0	5
O=C(Nc1ccccc1N1CCN(C(=O)c2ccc(Cl)cc2)CC1)c1cccc([N+](=O)[O-])c1	/	55*	71*	/	33
CCOc1ccc(CCNC(=O)COc2cccc(-n3cnnn3)c2)cc1OCC	/	4	9	/	4
CSCCC(=O)Nc1cc(S(=O)(=O)N2CCOCC2)ccc1N1CCN(C)CC1	-6	65*	-12	0	-5
N#Cc1ccc(/C=N/NC(=O)c2cc(-c3cccs3)nc3ccccc23)cc1	29	2	60*	0	31
